Reference: ChEMBL document CHEMBL1124106, “Synthesis of diethylenetriaminepentaacetic acid conjugated inulin and utility for cellular uptake of liposomes” (J Med Chem, 1988)
Values joined by “and” are separate entries in the source; they are usually repeats but may differ in a detail not shown here. Equal values may be shown once.

Columns and labels:
[1] = tested on: Mus musculus; assay: Biodistribution of compound in mice blood after 1 hr of intravenous injection; type: ADME, organism-based; conditions: in vivo
Summary of the method: (§1)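 BALB/c mice (about 25 g), n = 4. Free ¹¹¹In- or ⁶⁷Ga-labeled compound (50–100 μL, about 100 000 cpm) was injected into a tail vein. Mice were held in separate cages and killed by cervical dislocation, with blood and cumulative excreta collected. Tissues were rinsed, blotted, weighed and γ-counted, with blood background subtracted (blood volume 8.0%). Values are % injected dose ± SD.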

[2] = tested on: Mus musculus; assay: Biodistribution in mice stomach, after 24 hr of intravenous administration of 1-2 ug of ofcompound (entrapped in bovine brain sphingomyelin/ cholesterol multilamellar vehicles); type: ADME, organism-based; conditions: in vivo
Summary of the method: (§2)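 BALB/c mice (about 25 g), groups of 2–5. Compound ¹¹¹In-loaded into SM/CH (2:1, mol/mol) multilamellar vesicles, given as a single tail-vein injection. Lipid dose was 1–2 μg phospholipid/g body weight, in 50–100 μL carrying about 100 000 cpm. Mice were killed by cervical dislocation. Organs were rinsed, blotted, weighed and γ-counted, with blood background subtracted. Values are % injected dose ± SD.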

[3] = tested on: Mus musculus; assay: Biodistribution in mice blood, after 12 hr of intravenous administration of 1-2 ug of compound (entrapped in bovine brain sphingomyelin/ cholesterol multilamellar vehicles); type: ADME, organism-based; conditions: in vivo
Summary of the method: (§3)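 BALB/c mice (about 25 g), 3–5 per group, given 50–100 μL tail-vein injection of 111In-labeled conjugate entrapped in SM/CH (2:1 mol/mol) multilamellar vesicles, approx. 100 000 cpm; dose 1–2 μg phospholipid/g body weight. Killed by cervical dislocation at set times; blood, cumulative excretion and rinsed, blotted, weighed tissues γ-counted, blood background subtracted. Result is % injected dose ± SD.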

[4] = tested on: Mus musculus; assay: Biodistribution of compound in mice intestine after 21 hr of intravenous injection; type: ADME, organism-based; conditions: in vivo; summary of the method: as §1
[5] = tested on: Mus musculus; assay: Biodistribution in mice heart, after 1 hr of intravenous administration of 1-2 ug of compound (entrapped in bovine brain sphingomyelin/ cholesterol multilamellar vehicles); type: ADME, organism-based; conditions: in vivo; summary of the method: as §3
[6] = tested on: Mus musculus; assay: Biodistribution in mice tail, after 12 hr of intravenous administration of 1-2 ug of compound (entrapped in bovine brain sphingomyelin/ cholesterol multilamellar vehicles); type: ADME, organism-based; conditions: in vivo; summary of the method: as §2
[7] = tested on: Mus musculus; assay: Biodistribution in mice brain, after 24 hr of intravenous administration of 1-2 ug of compound (entrapped in bovine brain sphingomyelin/ cholesterol multilamellar vehicles); type: ADME, organism-based; conditions: in vivo; summary of the method: as §3
[8] = tested on: Mus musculus; assay: Biodistribution in mice tail, after 24 hr of intravenous administration of 1-2 ug of compound (entrapped in bovine brain sphingomyelin/ cholesterol multilamellar vehicles); type: ADME, organism-based; conditions: in vivo; summary of the method: as §2
[9] = tested on: Mus musculus; assay: Biodistribution in mice stomach, after 1 hr of intravenous administration of 1-2 ug of compound (entrapped in bovine brain sphingomyelin/ cholesterol multilamellar vehicles); type: ADME, organism-based; conditions: in vivo; summary of the method: as §3
[10] = tested on: Mus musculus; assay: Biodistribution in mice skin, after 24 hr of intravenous aadministration of 1-2 ug of compound (entrapped in bovine brain sphingomyelin/ cholesterol multilamellar vehicles); type: ADME, organism-based, Zone of skin; conditions: in vivo; summary of the method: as §3
[11] = tested on: Mus musculus; assay: Biodistribution of compound in mice liver after 0.17 hr of intravenous injection; type: ADME, organism-based; conditions: in vivo; summary of the method: as §1
[12] = (§4) Biodistribution of compound in mice excretion after 1 hr of intravenous injection; type: ADME, organism-based; conditions: mouse, excretion (excreta, not specified further), read-out: ID; summary of the method: as §1
[13] = tested on: Mus musculus; assay: as §4; type: ADME, organism-based; conditions: in vivo, 1 h; summary of the method: as §1
[14] = tested on: Mus musculus; assay: Biodistribution in mice brain, after 12 hr of intravenous administration of 1-2 ug of compound (entrapped in bovine brain sphingomyelin/ cholesterol multilamellar vehicles); type: ADME, organism-based; conditions: in vivo; summary of the method: as §3
[15] = tested on: Mus musculus; assay: Biodistribution in mice skin, after 12 hr of intravenous administration of 1-2 ug of compound (entrapped in bovine brain sphingomyelin/ cholesterol multilamellar vehicles); type: ADME, organism-based, Zone of skin; conditions: in vivo; summary of the method: as §3
[16] = tested on: Mus musculus; assay: Biodistribution in mice intestine, after 24 hr of intravenous administration of 1-2 ug of compound (entrapped in bovine brain sphingomyelin/ cholesterol multilamellar vehicles); type: ADME, organism-based; conditions: in vivo; summary of the method: as §3
[17] = tested on: Mus musculus; assay: Biodistribution in mice skin, after 1 hr of intravenous administration of 1-2 ug of compound (entrapped in bovine brain sphingomyelin/ cholesterol multilamellar vehicles); type: ADME, organism-based, Zone of skin; conditions: in vivo; summary of the method: as §3
[18] = tested on: Mus musculus; assay: Biodistribution of compound in mice leg muscle after 1 hr of intravenous injection; type: ADME, organism-based, Muscle tissue; conditions: in vivo; summary of the method: as §1
[19] = Biodistribution in mice excretion, after 1 hr of intravenous administration of 1-2 ug of compound (entrapped in bovine brain sphingomyelin/ cholesterol multilamellar vehicles); type: ADME, organism-based; conditions: mouse, excretion (excreta, not specified further), read-out: ID; summary of the method: as §3
[20] = tested on: Mus musculus; assay: Biodistribution in mice intestine, after 48 hr of intravenous administration of 1-2 ug of compound (entrapped in bovine brain sphingomyelin/ cholesterol multilamellar vehicles); type: ADME, organism-based; conditions: in vivo; summary of the method: as §3
[21] = tested on: Mus musculus; assay: Biodistribution of compound in mice leg muscle after 21 hr of intravenous injection; type: ADME, organism-based, Muscle tissue; conditions: in vivo; summary of the method: as §1
[22] = tested on: Mus musculus; assay: Biodistribution in mice skin, after 48 hr of intravenous administration of 1-2 ug ofcompound (entrapped in bovine brain sphingomyelin/ cholesterol multilamellar vehicles); type: ADME, organism-based, Zone of skin; conditions: in vivo; summary of the method: as §3
[23] = tested on: Mus musculus; assay: Biodistribution in mice brain, after 1 hr of intravenous administrating 1-2 ug of compound (entrapped in bovine brain sphingomyelin/ cholesterol multilamellar vehicles); type: ADME, organism-based; conditions: in vivo; summary of the method: as §3
[24] = tested on: Mus musculus; assay: Biodistribution of compound in mice kidneys after 1 hr of intravenous injection; type: ADME, organism-based, Kidney; conditions: in vivo; summary of the method: as §1
[25] = tested on: Mus musculus; assay: Biodistribution in mice spleen, after 48 hr of intravenous administration of 1-2 ug of compound (entrapped in bovine brain sphingomyelin/ cholesterol multilamellar vehicles); type: ADME, organism-based; conditions: in vivo; summary of the method: as §3
[26] = tested on: Mus musculus; assay: Biodistribution of compound in mice carcass after 1 hr of intravenous injection; type: ADME, organism-based; conditions: in vivo; summary of the method: as §1
[27] = tested on: Mus musculus; assay: Biodistribution in mice intestine, after 1 hr of intravenous administration of 1-2 ug of compound (entrapped in bovine brain sphingomyelin/ cholesterol multilamellar vehicles); type: ADME, organism-based; conditions: in vivo; summary of the method: as §3
[28] = (§5) Biodistribution of compound in mice excretion after 21 hr of intravenous injection; type: ADME, organism-based; conditions: mouse, excretion (excreta, not specified further), read-out: ID; summary of the method: as §1
[29] = tested on: Mus musculus; assay: as §5; type: ADME, organism-based; conditions: in vivo, 21 h; summary of the method: as §1
[30] = tested on: Mus musculus; assay: Biodistribution in mice spleen, after 1 hr of intravenous aadministration of 1-2 ug of compound (entrapped in bovine brain sphingomyelin/ cholesterol multilamellar vehicles); type: ADME, organism-based; conditions: in vivo; summary of the method: as §3
[31] = tested on: Mus musculus; assay: Biodistribution in mice heart, after 48 hr of intravenous administration of 1-2 ug of compound (entrapped in bovine brain sphingomyelin/ cholesterol multilamellar vehicles); type: ADME, organism-based; conditions: in vivo; summary of the method: as §3
[32] = tested on: Mus musculus; assay: Biodistribution in mice leg muscle, after 48 hr of intravenous administration of compound (entrapped in bovine brain sphingomyelin/ cholesterol multilamellar vehicles); type: ADME, organism-based, Muscle tissue; conditions: in vivo; summary of the method: as §3
[33] = tested on: Mus musculus; assay: Biodistribution in mice fat, after 24 hr of intravenous administration of 1-2 ug of compound (entrapped in bovine brain sphingomyelin/ cholesterol multilamellar vehicles); type: ADME, organism-based; conditions: in vivo; summary of the method: as §3
[34] = Biodistribution in mice excretion, after 24 hr of intravenous administration of 1-2 ug of ofcompound (entrapped in bovine brain sphingomyelin/ cholesterol multilamellar vehicles); type: ADME, organism-based; conditions: mouse, excretion (excreta, not specified further), read-out: ID; summary of the method: as §3
[35] = tested on: Mus musculus; assay: Biodistribution in mice fat, after 48 hr of intravenous administration of 1-2 ug of compound (entrapped in bovine brain sphingomyelin/ cholesterol multilamellar vehicles); type: ADME, organism-based; conditions: in vivo; summary of the method: as §3
[36] = tested on: Mus musculus; assay: Biodistribution in mice carcass, after 48 hr of intravenous administrating 1-2 ug of compound (entrapped in bovine brain sphingomyelin/ cholesterol multilamellar vehicles); type: ADME, organism-based; conditions: in vivo; summary of the method: as §3
[37] = tested on: Mus musculus; assay: Biodistribution in mice leg muscle, after 1 hr of intravenous administration of 1-2 ug ofcompound (entrapped in bovine brain sphingomyelin/ cholesterol multilamellar vehicles); type: ADME, organism-based, Muscle tissue; conditions: in vivo; summary of the method: as §3
[38] = tested on: Mus musculus; assay: Biodistribution of compound in mice spleen after 0.17 hr of intravenous injection; type: ADME, organism-based; conditions: in vivo; summary of the method: as §1

ID [1]: 1.1% and 4.5%
ID [2]: 0.1%
ID [3]: 0.5%
ID [4]: 2.2% and 5.8%
ID [5]: 0%
ID [6]: 2.7%
ID [7]: 0.2%
ID [8]: 0.9%
ID [9]: 0.8%
ID [10]: 2%
ID [11]: 0.6% and 1.3%
dose excreted at 1 h [12]: 50.7%
ID [13]: 50%
ID [14]: 0%
ID [15]: 1.1%
ID [16]: 0.8%
ID [17]: 1.6%
ID [18]: 0.8% and 1.3%
dose excreted at 1 h [19]: 0%
ID [20]: 0.6%
ID [21]: 0.2% and 0.3%
ID [22]: 2.8%
ID [23]: 0%
ID [24]: 1.9% and 1.7%
ID [25]: 2.9%
ID [26]: 4.1% and 9.1%
ID [27]: 0.7%
dose excreted at 21 h [28]: 77.1%
ID [29]: 69.5%
ID [30]: 3.9%
ID [31]: 0%
ID [32]: 0.3%
ID [33]: 0.4%
dose excreted at 24 h [34]: 0%
ID [35]: 0.1%
ID [36]: 1.3%
ID [37]: 0.3%
ID [38]: 0.2% and 0.1%
SMILES: NCCNC(=O)CN(CCN(CCN(CC(=O)O)CC(=O)O)CC(=O)O)CC(=O)O
